For 1 compound, inhibition and Activity results are on record in ChEMBL document CHEMBL2412990, “Synthesis and pharmacological evaluation of new N-phenylpiperazine derivatives designed as homologues of the antipsychotic lead compound LASSBio-579” (Eur J Med Chem, 2013).

Data set [1] concerns the target T1, 5-hydroxytryptamine receptor 1A (Rattus norvegicus) (UniProt P19327).
T1 sequence (whole entry): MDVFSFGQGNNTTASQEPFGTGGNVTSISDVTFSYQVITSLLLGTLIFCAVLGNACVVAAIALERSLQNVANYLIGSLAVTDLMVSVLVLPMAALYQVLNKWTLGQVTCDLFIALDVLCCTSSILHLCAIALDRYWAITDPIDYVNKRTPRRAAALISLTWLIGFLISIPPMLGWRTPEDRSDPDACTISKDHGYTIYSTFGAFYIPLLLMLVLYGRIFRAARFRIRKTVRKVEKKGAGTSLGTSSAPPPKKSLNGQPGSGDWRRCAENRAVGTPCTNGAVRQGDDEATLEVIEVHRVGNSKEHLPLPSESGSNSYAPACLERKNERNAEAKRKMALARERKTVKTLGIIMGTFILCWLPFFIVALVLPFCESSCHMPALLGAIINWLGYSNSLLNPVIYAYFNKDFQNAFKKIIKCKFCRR
Put plainly: Partial agonist activity at 5HT1A receptor in rat brain hippocampal membranes assessed as inhibition of [3H]-8-OH-DPAT binding to receptor after 15 mins by competition assay. It counts as cell membranes. The method in brief: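 Hippocampal membranes, 40 µg protein, incubated with 1 nM [3H]-8-OH-DPAT at 37 °C for 15 min under yellow light. Buffer was 50 mM Tris-HCl pH 7.4 with 1 mM CaCl2, 1 mM MnCl2 and pargyline. Non-specific binding was defined with 5-HT. Filters were soaked in 0.5% polyethyleneimine. IC50 came from nonlinear regression fitted with one or two sites. Ki by Cheng-Prusoff, using Kd from saturation experiments.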

Data set [2] relates to Alpha-2 adrenergic receptor (Rattus norvegicus). Put plainly: Antagonist activity at alpha2 adrenoreceptor in rat brain cortical membranes assessed as inhibition of [3H]-RX821002 binding to receptor after 45 mins by competition assay in presence of GTP.
Another data set deals with Mus musculus. Kind of data set: Toxicity in CF1 mouse assessed as effect on locomotor activity measuring number of crossings at 1 to 3 mg/kg, ip administered 30 mins prior ketamine challenge measured for 20 mins post challenge. It counts as organism-based. Conditions: in vivo. Set-up: dose 1-3 mg/kg, route intraperitoneal.

Active and inactive are the calls of the source. No cut-off for these calls is given here.

In the case of `Clc1ccc(-n2cc(CCCCN3CCN(c4ccccc4)CC3)cn2)cc1`, the inhibition result in data set [1] and in data set [2] was “Active” throughout. In the data set with Mus musculus, the Activity entry is “Non-toxic”.
